Compounds with a hit are over-represented: about 2.7% of the library has one in this group of screens.
MsrA inhibitor: bovine MsrA inhibition | purified bovine MsrA, absorbance read-out | inhibition, % at 15.5 µM | 360,000 compounds, 0.75% hits | AID 651718; in the data active = inhibition above about 4.5%
Rev-erbA mod: Rev-erb alpha (human) modulation; Rev-erbα–FITC-DNA binding, fluorescence polarization, 90 min; P20393; 370,000 compounds, 0.79% hits; activity, % at 10 µM;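 active = activity above about 14%, limit read from the data; passing the limit was not always enough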
sPLA2-III inh: Inhibits HGIII-sPLA2 liposome hydrolysis, primary screen | QFRET BODIPY PC-A2 liposome hydrolysis, fluorescence | inhibition, % at 12.2 µM | 370,000 compounds, 0.56% hits | AID 743126;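 active = inhibition above mean plus 3 SD of compounds lying within the high and low control bounds, cut at about 19% in these data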
MsrA act: activators of bovine methionine sulfoxide reductase A. purified bovine MsrA, absorbance read-out. activation, % at 10.6 µM. 360,000 compounds, 0.3% hits; in the data active = activation above about 7.5%
ASAP1 GAP inh: blocks human ASAP1-stimulated Arf1 GTP hydrolysis | Q9ULH1 | GDP FP detection | inhibition, % at 16.5 µM | 360,000 compounds, 0.19% hits | AID 624377; in the data active = inhibition above about 25%
Target sequence (Q9ULH1 325-724 limits assumed): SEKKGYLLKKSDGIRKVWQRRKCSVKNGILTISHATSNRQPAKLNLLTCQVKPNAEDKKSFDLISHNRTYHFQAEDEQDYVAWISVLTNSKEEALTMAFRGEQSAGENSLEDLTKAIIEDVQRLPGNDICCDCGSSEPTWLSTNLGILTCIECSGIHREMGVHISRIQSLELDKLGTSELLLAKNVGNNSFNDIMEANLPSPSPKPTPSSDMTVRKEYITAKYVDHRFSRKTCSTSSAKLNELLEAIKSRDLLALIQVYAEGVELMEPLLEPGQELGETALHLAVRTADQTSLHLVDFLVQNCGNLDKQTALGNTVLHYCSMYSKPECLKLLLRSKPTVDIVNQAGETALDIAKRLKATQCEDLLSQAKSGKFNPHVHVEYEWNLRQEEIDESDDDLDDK
ARFGAP1 inhibitor: inhibitors of rat ARFGAP1. AID 651572. inhibition, % at 16.5 µM. 360,000 compounds, 0.26% hits. Q62848. Arfgap1-stimulated ARF1 GTP hydrolysis, GDP FP detection;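 active = inhibition above a per-plate limit, mean inhibition of low control wells plus 3 SD, cut at about 25% in these data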
Target sequence (Q62848 1-136 limits assumed): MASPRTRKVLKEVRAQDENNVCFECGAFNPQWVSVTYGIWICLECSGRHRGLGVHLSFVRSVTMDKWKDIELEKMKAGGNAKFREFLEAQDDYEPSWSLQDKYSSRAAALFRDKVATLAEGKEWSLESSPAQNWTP
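Material: truncated rat Arfgap1 GAP domain; Incubation: compound-enzyme preincubation 20 min, reaction 120 min, detection 60 min, 25 °C; Read-out: percent inhibition of Arfgap1-stimulated GTP hydrolysis; Technique: FP, GDP Alexa 633 tracer displaced from anti-GDP antibody, 620/688 nm; Controls: No-Arfgap1 wells (100%) versus DMSO full-reaction wells (0%); Replication: single well per compound.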
ARFGAP1 confirm: rat ARFGAP1 inhibition, confirmed; shares compounds with ARFGAP1 inhibitor; ARFGAP1-stimulated ARF1 GTP hydrolysis, GDP tracer FP; inhibition, % at 16.5 µM; 890 compounds, 30% hits; AID 651608;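 active = average inhibition over triplicates above the hit cutoff set in the earlier primary screen, cut at about 25% in these data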
Numbers stand for hits.

O=C(NCc1ccncc1)Nc1ccc(Cc2ccc(NC(=O)NCc3ccncc3)cc2)cc1 was read as MsrA inhibitor inactive, Rev-erbA mod inactive, sPLA2-III inh inactive, MsrA act inactive, ASAP1 GAP inh inactive, ARFGAP1 inhibitor 27.1 and ARFGAP1 confirm 56.5.
CCOC(=O)CSc1nc(N)c(C#N)cc1C#N was read as MsrA inhibitor inactive, Rev-erbA mod inactive, sPLA2-III inh inactive, MsrA act inactive, ASAP1 GAP inh inactive and ARFGAP1 inhibitor inactive.
COc1ccc2nc(N3C(=O)C(O)=C(C(=O)c4ccco4)C3c3ccc(OC)c(OC)c3)sc2c1 (centres undefined) was read as MsrA inhibitor inactive, Rev-erbA mod inactive, sPLA2-III inh inactive, MsrA act inactive, ASAP1 GAP inh inactive and ARFGAP1 inhibitor inactive.
For COc1ccc(CN(C)C(=O)Cn2cnc(C(=O)Nc3ccc(C)c(C)c3)n2)cc1OC the results were MsrA inhibitor inactive, Rev-erbA mod inactive, sPLA2-III inh inactive, MsrA act inactive, ASAP1 GAP inh inactive, ARFGAP1 inhibitor 29.3 and ARFGAP1 confirm inactive.
For Cc1cccc(C(=O)NC2CCN(C(=O)NCc3ccccc3)CC2)c1 the results were MsrA inhibitor inactive, Rev-erbA mod inactive, sPLA2-III inh inactive, MsrA act inactive, ASAP1 GAP inh inactive and ARFGAP1 inhibitor inactive.
`CN1CCN(C(c2ccc(F)cc2)c2ccc3cccnc3c2O)CC1` (centres undefined) gave MsrA act inactive.
For COC(=O)CCC(=O)N1C2=NC3=C(C(=O)N(Cc4ccc5c(c4)OCO5)C3=O)C3N(C)c4ccccc4[C@]23C[C@H]1CO (some centres undefined) the results were Rev-erbA mod inactive and sPLA2-III inh inactive.
Screening COc1ccc(OC)c(S(=O)(=O)N2CCCCC2C(=O)N2CCN(c3ccccc3F)CC2)c1 (centres undefined) returned Rev-erbA mod inactive and sPLA2-III inh inactive.
Screening COc1cccc2c1SCc1ccccc1C2CC(N)=O (centres undefined) returned MsrA inhibitor inactive, Rev-erbA mod inactive, sPLA2-III inh inactive, MsrA act inactive, ASAP1 GAP inh inactive, ARFGAP1 inhibitor 30.6 and ARFGAP1 confirm inactive.
`NC(=O)C1CCN(c2ncc(Br)s2)CC1` gave Rev-erbA mod inactive and sPLA2-III inh inactive.
`CC(C)(CO)CNC1CCCN(C2Cc3ccccc3C2)C1` (centres undefined) gave MsrA inhibitor inactive, Rev-erbA mod inactive, sPLA2-III inh inactive, MsrA act inactive, ASAP1 GAP inh inactive, ARFGAP1 inhibitor 24.7 and ARFGAP1 confirm inactive.
For O=C(Nc1ccc(-c2cn3ccccc3n2)cc1)c1cccs1 the results were MsrA inhibitor inactive, Rev-erbA mod inactive, sPLA2-III inh inactive, MsrA act inactive, ASAP1 GAP inh inactive, ARFGAP1 inhibitor 24.6 and ARFGAP1 confirm 86.5.
CCOc1ccc(CSC(=N)N)cc1 was read as MsrA inhibitor inactive, Rev-erbA mod inactive, sPLA2-III inh inactive, MsrA act inactive, ASAP1 GAP inh inactive and ARFGAP1 inhibitor inactive.
`O=C1CCN(Cl)C(=O)N1Cl` gave MsrA inhibitor inactive, Rev-erbA mod inactive, sPLA2-III inh inactive, MsrA act inactive, ASAP1 GAP inh inactive, ARFGAP1 inhibitor 25.9 and ARFGAP1 confirm inactive.
`O=C(CSc1nnc2ccc(-c3ccccn3)nn12)Nc1ccc(F)cc1` gave MsrA inhibitor inactive, Rev-erbA mod inactive, sPLA2-III inh inactive, MsrA act inactive, ASAP1 GAP inh inactive and ARFGAP1 inhibitor inactive.
For COc1ccc(-c2cc(-c3nnc(SCC(=O)N4CCOCC4)n3N)[nH]n2)cc1 the results were Rev-erbA mod inactive and sPLA2-III inh inactive.
N#Cc1ccc(/C=C2\CC3(OC(=O)c4ccc(Cl)cc4)CCCN2C3)cc1 (centres undefined) was read as Rev-erbA mod inactive and sPLA2-III inh inactive.
`CCOc1ccc(CNC(=O)Cn2nc(C)c3c(C)n(-c4ccc(C)cc4)nc3c2=O)cc1` gave MsrA inhibitor inactive, Rev-erbA mod inactive, sPLA2-III inh inactive, MsrA act inactive, ASAP1 GAP inh inactive, ARFGAP1 inhibitor 33.6 and ARFGAP1 confirm inactive.
Screening COc1cc(Cl)c(NC2=CC(=O)C(=O)c3ccccc32)c(OC)c1 returned MsrA inhibitor inactive, Rev-erbA mod inactive, sPLA2-III inh inactive, MsrA act inactive, ASAP1 GAP inh inactive, ARFGAP1 inhibitor 27.7 and ARFGAP1 confirm inactive.
Screening COC[C@@H](OC(C)=O)[C@H]1OCc2ccccc2[C@@H]1/C=C/c1ccccc1 returned Rev-erbA mod inactive and sPLA2-III inh inactive.
O=C(COC(=O)CSc1ccc([N+](=O)[O-])cc1)NCc1cccs1 was read as MsrA inhibitor inactive, Rev-erbA mod inactive, sPLA2-III inh inactive, MsrA act inactive, ASAP1 GAP inh inactive, ARFGAP1 inhibitor 26.4 and ARFGAP1 confirm inactive.
C[C@@H]1CCCCO[C@H](CN(C)Cc2ccc(C(=O)O)cc2)[C@H](C)CN([C@@H](C)CO)C(=O)c2cc(NC(=O)Nc3ccc(C(F)(F)F)cc3)ccc2O1 was read as MsrA inhibitor inactive, Rev-erbA mod inactive, sPLA2-III inh inactive, MsrA act inactive, ASAP1 GAP inh inactive, ARFGAP1 inhibitor 25.1 and ARFGAP1 confirm inactive.
Screening CC1(c2nnc(Cc3ccccc3)o2)CC(c2ccncc2)=NO1 (centres undefined) returned MsrA inhibitor inactive, Rev-erbA mod inactive, sPLA2-III inh inactive, MsrA act inactive, ASAP1 GAP inh inactive, ARFGAP1 inhibitor 42.7 and ARFGAP1 confirm inactive.
For CC12CCC(=O)N1C(C(=O)NCCN1C(=O)S/C(=C\c3ccc(F)cc3)C1=O)CS2 (centres undefined) the results were MsrA inhibitor inactive, Rev-erbA mod inactive, sPLA2-III inh inactive, MsrA act inactive, ASAP1 GAP inh inactive and ARFGAP1 inhibitor inactive.
For COc1cc(CN2CCNC(=O)C2CC(=O)N(C)CCN2CCOCC2)cc(OC)c1 (centres undefined) the results were MsrA inhibitor inactive, Rev-erbA mod inactive, sPLA2-III inh inactive, MsrA act inactive, ASAP1 GAP inh inactive, ARFGAP1 inhibitor 28.4 and ARFGAP1 confirm inactive.
O=C(NNC(=S)NC1CCCCC1)c1sc2ccccc2c1Cl was read as MsrA inhibitor inactive, Rev-erbA mod inactive, sPLA2-III inh inactive, MsrA act inactive, ASAP1 GAP inh inactive, ARFGAP1 inhibitor 25.5 and ARFGAP1 confirm 59.9.

Bioassay records as filed in PubChem BioAssay.
